ChEMBL document CHEMBL1949609, “Synthesis and biological evaluation of novel sinomenine derivatives as anti-inflammatory agents” (Eur J Med Chem, 2012)
Calls of active or inactive are those of the source. The rule behind the calls is not given here.

Assays:
RAW264.7 [1] = assay: Antiinflammatory activity in mouse RAW264.7 cells assessed as inhibition of LPS-induced TNFalpha production at 10 uM after 12 hrs by ELISA (reference value: 4126.8 +/- 282 pg/ml); assay type: functional
Procedure, shortened: (§1)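 RAW264.7 cells (DMEM, 5% FBS, 37 °C, 5% CO2) were exposed to compound at 10 µM plus LPS 500 ng/mL at the same time, with 0.1% DMSO final. Supernatant TNF-α and IL-6 were measured by ELISA at 6, 12 and 24 h.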

RAW264.7 [2] = assay: Antiinflammatory activity in mouse RAW264.7 cells assessed as inhibition of LPS-induced IL-6 production at 10 uM after 6 hrs by ELISA (reference value: 1046.1 +/- 111.2 pg/ml); assay type: functional; procedure, shortened: as §1
[3] = target: MAP kinase p38 (Mus musculus) (UniProt P47811+O08911+Q9WUI1+Q9Z1B7); assay: Inhibition of LPS-induced MAPK p38 phosphorylation in mouse RAW264.7 cells at 10 uM after 4 to 6 hrs by Western blot analysis; assay type: cell-based
Procedure, shortened: (§2)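 Cells were given compound at 10 µM with LPS 500 ng/mL and lysed (Triton X-100 buffer) at 2, 4 and 6 h. Protein was quantified by BCA, run on 10% SDS-PAGE and transferred to PVDF. Blots were probed for total and phosphorylated JNK, ERK1/2, p38, NF-κB p65 and IκBα.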

[4] = target: Transcription factor p65 (Mus musculus) (UniProt Q04207); assay: Inhibition of NF-kappaB subunit p65 DNA binding activity in LPS-stimulated mouse RAW264.7 cells at 5 to 20 uM by luciferase reporter gene assay; assay type: cell-based
RAW264.7 [5] = assay: Inhibition of LPS-induced JNK phosphorylation in mouse RAW264.7 cells at 10 uM after 4 to 6 hrs by Western blot analysis; assay type: cell-based; procedure, shortened: as §2
RAW264.7 [6] = assay: Cytotoxicity against mouse RAW264.7 cells after 24 hrs by MTT assay; assay type: cell-based; conditions: RAW264.7, 24 h
Procedure, shortened: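 Growth of non-LPS RAW264.7 cells was measured by MTT after 24 h with compound: MTT for 4 h, formazan dissolved in DMSO, OD570. Untreated cells were set as 100% viability. IC50 is the concentration giving 50% growth inhibition.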

[7] = target: T1, Mitogen-activated protein kinase 1 and 3 (ERK2 and ERK1) (Mus musculus) (UniProt P63085+Q63844); assay: Inhibition of LPS-induced Erk1/2 phosphorylation in mouse RAW264.7 cells at 10 uM after 4 to 6 hrs by Western blot analysis; assay type: cell-based; procedure, shortened: as §2
Mus musculus [8] = assay: Antiinflammatory activity in BALB/c mouse assessed as decrease in LPS-induced serum TNFalpha level at 15 mg/kg, ip QD administered 3 days prior to LPS challenge measured after 3 hrs by ELISA; assay type: functional, organism-based; set-up: dose 15 mg/kg
Procedure, shortened: (§3)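 Balb/c mice were dosed i.p. at 15 mg/kg daily for 3 days (olive oil vehicle) before LPS 20 mg/kg i.p. Blood was drawn 3 h after LPS, and serum TNF-α and IL-6 were measured by ELISA. n = 6.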

[9] = target: Transcription factor p65 (Mus musculus) (UniProt Q04207); assay: Inhibition of NF-kappaB subunit p65 DNA binding activity in LPS-stimulated mouse RAW264.7 cells at 5 to 20 uM by electrophoretic mobility shift assay; assay type: cell-based
Mus musculus [10] = assay: Antiinflammatory activity in BALB/c mouse assessed as increase in survival rate at 15 mg/kg, ip QD administered 3 days prior to LPS challenge measured after 3 hrs (reference value: 10%); assay type: functional; conditions: route intraperitoneal
RAW264.7 [11] = assay: Inhibition of MAPK-mediated NFkappa B subunit p65 phosphorylation in LPS-stimulated mouse RAW264.7 cells at 10 uM after 4 to 6 hrs by Western blot analysis; assay type: cell-based; procedure, shortened: as §2
[12] = target: T2, NF-kappa-B inhibitor alpha (Mus musculus) (UniProt Q9Z1E3); assay: Inhibition of LPS-induced IkappaBalpha phosphorylation in mouse RAW264.7 cells at 10 uM after 4 to 6 hrs by Western blot analysis; assay type: cell-based; procedure, shortened: as §2
T2 sequence (whole entry): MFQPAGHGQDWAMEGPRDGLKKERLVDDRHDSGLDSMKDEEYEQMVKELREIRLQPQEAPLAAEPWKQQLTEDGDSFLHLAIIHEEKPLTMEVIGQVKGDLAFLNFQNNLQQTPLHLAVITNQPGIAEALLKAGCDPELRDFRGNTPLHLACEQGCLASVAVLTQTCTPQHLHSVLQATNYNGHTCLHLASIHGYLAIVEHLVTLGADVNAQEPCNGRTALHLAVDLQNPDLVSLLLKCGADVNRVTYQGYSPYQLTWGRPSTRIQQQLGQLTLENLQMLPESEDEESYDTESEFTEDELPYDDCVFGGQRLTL

[13] = target: T2, NF-kappa-B inhibitor alpha (Mus musculus); assay: Inhibition of IKappaBalpha degradation in LPS-stimulated mouse RAW264.7 cells at 10 uM by Western blot analysis; assay type: cell-based; procedure, shortened: as §2
RAW264.7 [14] = assay: Antiinflammatory activity in mouse RAW264.7 cells assessed as inhibition of LPS-induced IL-6 production at 10 uM after 12 hrs by ELISA (reference value: 2145.1 +/- 368.7 pg/ml); assay type: functional; procedure, shortened: as §1
RAW264.7 [15] = assay: Antiinflammatory activity in mouse RAW264.7 cells assessed as inhibition of LPS-induced nitric oxide production after 24 hrs by Griess method; assay type: functional, cell-based; conditions: RAW264.7, 24 h
Procedure, shortened: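 Cells were treated with compound (0.5–100 µM; 0.1% DMSO final) and LPS 500 ng/mL together for 24 h. Nitrite in the medium was read with Griess reagent (10 min, room temperature, dark) at OD540. IC50 comes from three separate experiments, each in triplicate.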

RAW264.7 [16] = assay: Antiinflammatory activity in mouse RAW264.7 cells assessed as inhibition of LPS-induced TNFalpha production at 10 uM after 6 hrs by ELISA (reference value: 2646.1 +/- 499.8 pg/ml); assay type: functional; procedure, shortened: as §1
RAW264.7 [17] = assay: Antiinflammatory activity in mouse RAW264.7 cells assessed as inhibition of LPS-induced IL-6 production at 10 uM after 24 hrs by ELISA (reference value: 13412 +/- 1167.6 pg/ml); assay type: functional; procedure, shortened: as §1
[18] = target: T2, NF-kappa-B inhibitor alpha (Mus musculus); assay: Inhibition of LPS-induced IkappaBalpha phosphorylation in mouse RAW264.7 cells at 10 uM at 4 hrs by Western blot analysis; assay type: cell-based; procedure, shortened: as §2
Mus musculus [19] = assay: Antiinflammatory activity in BALB/c mouse assessed as decrease in LPS-induced serum IL-6 level at 15 mg/kg, ip QD administered 3 days prior to LPS challenge measured after 3 hrs by ELISA; assay type: functional, organism-based; set-up: dose 15 mg/kg; procedure, shortened: as §3
RAW264.7 [20] = assay: Antiinflammatory activity in mouse RAW264.7 cells assessed as inhibition of LPS-induced TNFalpha production at 10 uM after 24 hrs by ELISA (reference value: 10124 +/- 1137.2 pg/ml); assay type: functional; procedure, shortened: as §1
Mus musculus [21] = assay: Antiinflammatory activity in BALB/c mouse assessed as increase in survival rate at 15 mg/kg, ip QD administered 3 days prior to LPS challenge measured after 19 hrs; assay type: functional; conditions: route intraperitoneal
Procedure, shortened: (§4)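 Balb/c mice (~20 g), 10 per group, given compound in olive oil at 15 mg/kg i.p. once daily for 3 days, then LPS 20 mg/kg i.p. Cumulative survival was followed after LPS and analysed by Kaplan–Meier against LPS-only mice.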

RAW264.7 [22] = assay: Antiinflammatory activity in mouse RAW264.7 cells assessed as inhibition of LPS-induced IL-6 production at 10 uM after 6 to 24 hrs by ELISA; assay type: functional, cell-based; procedure, shortened: as §1
RAW264.7 [23] = assay: Antiinflammatory activity in mouse RAW264.7 cells assessed as inhibition of LPS-induced TNFalpha production at 10 uM after 6 to 24 hrs by ELISA; assay type: functional, cell-based; procedure, shortened: as §1
[24] = target: T2, NF-kappa-B inhibitor alpha (Mus musculus); assay: Inhibition of LPS-induced IkappaBalpha phosphorylation in mouse RAW264.7 cells at 10 uM at 6 hrs by Western blot analysis; assay type: cell-based; procedure, shortened: as §2
[25] = target: Transcription factor p65 (Mus musculus) (UniProt Q04207); assay: Inhibition of NF-kappaB subunit p65 DNA binding activity in LPS-stimulated mouse RAW264.7 cells at 10 uM after 24 hrs by luciferase reporter gene assay; assay type: cell-based
RAW264.7 [26] = assay: Inhibition of MAPK-mediated NFkappa B subunit p65 phosphorylation in LPS-stimulated mouse RAW264.7 cells at 10 uM at 6 hrs by Western blot analysis; assay type: cell-based; procedure, shortened: as §2
[27] = target: T2, NF-kappa-B inhibitor alpha (Mus musculus); assay: Inhibition of IKappaBalpha degradation in LPS-stimulated mouse RAW264.7 cells at 10 uM at 4 to 6 hrs by Western blot analysis; assay type: cell-based; procedure, shortened: as §2
[28] = target: Transcription factor p65 (Mus musculus) (UniProt Q04207); assay: Inhibition of NF-kappaB subunit p65 DNA binding activity in LPS-stimulated mouse RAW264.7 cells at 10 uM after 20 mins by electrophoretic mobility shift assay; assay type: cell-based
Procedure, shortened: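 Nuclear extract (5 µg) was incubated with a biotin-labelled NF-κB consensus probe for 20 min at room temperature. Complexes were resolved on a 6% native gel in 0.5× TBE at 4 °C, then transferred to nylon and detected by chemiluminescence. Specificity was checked by 100-fold unlabelled competitor and p65 antibody supershift.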

Mus musculus [29] = assay: Antiinflammatory activity in BALB/c mouse assessed as decrease in LPS-induced mortality at 15 mg/kg, ip QD administered 3 days prior to LPS challenge; assay type: functional, organism-based; set-up: dose 15 mg/kg; procedure, shortened: as §4
[30] = target: Transcription factor p65 (Mus musculus) (UniProt Q04207); assay: Inhibition of NF-kappaB subunit p65 DNA binding activity in LPS-stimulated mouse RAW264.7 cells at 20 uM after 24 hrs by luciferase reporter gene assay; assay type: cell-based
[31] = target: T1, Mitogen-activated protein kinase 1 and 3 (ERK2 and ERK1) (Mus musculus); assay: […] of LPS-induced Erk1/2 phosphorylation in mouse RAW264.7 cells at 10 uM after 4 to 6 hrs by Western blot analysis; assay type: cell-based; procedure, shortened: as §2

Transcription factor p65 (Mus musculus), sequence (Q04207 whole entry): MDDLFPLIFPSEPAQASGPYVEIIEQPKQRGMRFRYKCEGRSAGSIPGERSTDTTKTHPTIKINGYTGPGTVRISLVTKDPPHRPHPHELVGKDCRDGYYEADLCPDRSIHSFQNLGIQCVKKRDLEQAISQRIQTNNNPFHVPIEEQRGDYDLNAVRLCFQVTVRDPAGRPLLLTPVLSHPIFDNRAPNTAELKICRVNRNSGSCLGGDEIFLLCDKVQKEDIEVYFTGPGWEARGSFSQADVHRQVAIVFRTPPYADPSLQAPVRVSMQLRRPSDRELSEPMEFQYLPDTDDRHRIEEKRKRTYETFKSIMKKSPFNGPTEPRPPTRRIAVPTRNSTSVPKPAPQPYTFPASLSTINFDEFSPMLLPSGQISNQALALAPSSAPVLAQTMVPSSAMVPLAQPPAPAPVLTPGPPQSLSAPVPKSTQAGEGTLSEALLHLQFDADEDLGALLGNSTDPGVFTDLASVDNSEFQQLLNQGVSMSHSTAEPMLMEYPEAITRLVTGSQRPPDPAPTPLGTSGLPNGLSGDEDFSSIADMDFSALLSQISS
T1 sequence (P63085 whole entry, looked up): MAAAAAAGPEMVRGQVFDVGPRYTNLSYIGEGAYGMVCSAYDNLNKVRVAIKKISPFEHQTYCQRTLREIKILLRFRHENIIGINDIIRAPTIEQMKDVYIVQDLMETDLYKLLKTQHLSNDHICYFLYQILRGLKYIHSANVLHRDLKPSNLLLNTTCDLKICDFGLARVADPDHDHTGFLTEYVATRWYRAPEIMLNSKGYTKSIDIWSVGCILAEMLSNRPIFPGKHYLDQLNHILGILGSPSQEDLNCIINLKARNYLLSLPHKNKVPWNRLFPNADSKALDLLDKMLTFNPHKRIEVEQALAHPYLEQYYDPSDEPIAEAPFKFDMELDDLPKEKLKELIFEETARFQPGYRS
T1 sequence (Q63844 whole entry, looked up): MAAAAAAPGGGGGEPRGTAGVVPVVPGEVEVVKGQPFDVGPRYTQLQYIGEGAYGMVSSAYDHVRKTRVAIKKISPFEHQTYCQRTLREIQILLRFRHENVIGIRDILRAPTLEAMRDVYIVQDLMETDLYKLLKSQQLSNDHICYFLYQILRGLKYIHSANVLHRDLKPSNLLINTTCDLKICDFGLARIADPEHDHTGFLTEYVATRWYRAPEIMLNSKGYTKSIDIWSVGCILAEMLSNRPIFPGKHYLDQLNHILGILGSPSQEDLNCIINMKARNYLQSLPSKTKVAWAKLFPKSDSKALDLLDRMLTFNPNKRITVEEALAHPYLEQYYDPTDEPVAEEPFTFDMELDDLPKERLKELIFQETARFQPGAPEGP

For `CCCCCCCCC(=O)Oc1c(OC)ccc2c1[C@@]13CCN(C)[C@@H](C2)[C@H]1C=C(OC)C(=O)C3`, the Activity (RAW264.7 [1]) was 4503.8 pg/mL, the Activity (RAW264.7 [2]) was 148.5 pg/mL and the inhibition [3] was “Active”. The inhibition [4] was “Active”, the inhibition (RAW264.7 [5]) was “Active” and the IC50 (RAW264.7 [6]) was 58.2 µM. The inhibition [7] was “Active”, the Activity (Mus musculus [8]) was “Active” and the inhibition [9] was “Active”. The survival at 15 mg/kg (Mus musculus [10]) was 30%, the inhibition (RAW264.7 [11]) was “Active” and the inhibition [12] was “Active”. The inhibition [13] was “Active”, the Activity (RAW264.7 [14]) was 223.7 pg/mL and the IC50 (RAW264.7 [15]) was 24.1 µM. For the same molecule, the Activity (RAW264.7 [16]) was 2338.5 pg/mL, the Activity (RAW264.7 [17]) was 486.3 pg/mL and the inhibition [18] was “inactive”. For the same molecule, the Activity (Mus musculus [19]) was “Active”, the Activity (RAW264.7 [20]) was 9728.9 pg/mL and the survival at 15 mg/kg (Mus musculus [21]) was 30%.

For `COC1=C[C@@H]2[C@@H]3Cc4ccc(OC)c(O)c4[C@]2(CCN3C)CC1=O` [SINOMENINE], the inhibition (RAW264.7 [22]) was “inactive”, the IC50 (RAW264.7 [6]) was > 200 µM and the inhibition (RAW264.7 [23]) was “inactive”. For the same molecule, the IC50 (RAW264.7 [15]) was > 200 µM.

`COC1=C[C@@H]2[C@@H]3Cc4ccc(OC)c(OCCCOc5c(OC)ccc6c5[C@@]57CCN(C)[C@@H](C6)[C@H]5C=C(OC)C(=O)C7)c4[C@]2(CCN3C)CC1=O` was tested, and the inhibition [24] was “Active”, the Activity (RAW264.7 [1]) was 3501.9 pg/mL and the Activity (RAW264.7 [2]) was 949.7 pg/mL. The inhibition [25] was “inactive”, the inhibition [3] was “inactive” and the inhibition (RAW264.7 [26]) was “Active”. The inhibition (RAW264.7 [5]) was “inactive”, the IC50 (RAW264.7 [6]) was 41.1 µM and the inhibition [27] was “Active”. For the same molecule, the Activity (Mus musculus [8]) was “Active”, the survival at 15 mg/kg (Mus musculus [10]) was 70% and the inhibition [28] was “inactive”. For the same molecule, the Activity (RAW264.7 [14]) was 1667.8 pg/mL, the IC50 (RAW264.7 [15]) was 15.2 µM and the Activity (Mus musculus [29]) was “Active”. For the same molecule, the inhibition [30] was “Active”, the Activity (RAW264.7 [16]) was 1817.6 pg/mL and the Activity (RAW264.7 [17]) was 13096.9 pg/mL. The Activity (Mus musculus [19]) was “Active”, the Activity (RAW264.7 [20]) was 8303.2 pg/mL and the Activity [31] was “Active”.
